The results in this text go back to paper PMC3677027 (The Biochemical journal, 2012).

Entries after “also recorded” stand apart in the source; their conditions may differ. Ends that are not written are not given here.

One data set has as its target EphA4 AP (Homo sapiens, UniProt P54764). The data set is described as follows: ELISA inhibition of EphA4 AP binding to immobilized ephrin-A5 Fc. To be noted: for IC50 value relative to unmodified KYL (in words): KYL alanine scan, ELISA, 0.05 nM EphA4 AP, ephrin-A5 Fc immobilized. The procedure, abridged:
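Peptides (purity ≥85%) were made as 10 mM DMSO stocks and tested at varied concentrations. Each was incubated for 3 h with 0.05 nM EphA4 AP in protein A wells precoated with 1 µg/ml ephrin-A5 Fc. Bound AP was quantified with p-nitrophenyl phosphate substrate in SEAP buffer, read as absorbance at 405 nm, and inhibition was computed from that signal.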

A short description of data set [1]: Peptide stability in mouse serum. Type of data set: in vitro ADME. Particulars: 37°C, ELISA read-out of residual antagonistic activity. The procedure, abridged:
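Peptide at 100, 200 or 500 µM (depending on peptide) was held in mouse serum at 37 °C and sampled over time. Samples were diluted 1:20 into protein A wells carrying 1 µg/ml ephrin-A5 Fc, with 0.05 nM EphA4 AP, for 30 min at 4 °C. Bound AP was read as OD405 and normalised: peptide-free serum = 0, unincubated peptide = 1.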
On the technique in general: ELISA stands for enzyme-linked immunosorbent assay.

In data set [2] the target is EphA4 ephrin-binding domain (residues 29-209) (human, UniProt P54764-1 29-209). The data set is described as follows: ITC.
Sequence of EphA4 ephrin-binding domain (residues 29-209) (P54764 29-209): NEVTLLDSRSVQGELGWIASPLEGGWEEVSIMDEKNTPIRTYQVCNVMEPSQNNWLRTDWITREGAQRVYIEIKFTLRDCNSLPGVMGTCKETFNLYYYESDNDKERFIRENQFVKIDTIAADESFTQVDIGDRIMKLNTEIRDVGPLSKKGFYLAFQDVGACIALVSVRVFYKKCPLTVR
For another data set, the target named is G132V EphA4 AP mutant (Homo sapiens, UniProt P54764, G160V). The data set is described as follows: ELISA binding to immobilized ephrin-A5 Fc. In outline:
(§1)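 Wild-type and mutant human EphA4 ephrin-binding domain–AP fusions were secreted from transfected HEK293T cells into Opti-MEM, and the medium was concentrated about 50-fold. Protein amount was estimated from AP activity. Ephrin-A5 Fc was captured at 0.5 µg/ml on protein A wells (1 h, RT, TBS/0.01% Tween 20), then EphA4 AP was added for 1 h. Bound AP was read with pNPP in SEAP buffer (pH 9.8) at OD405, minus Fc-only wells.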

The target of another data set is D123A EphA4 AP mutant (Homo sapiens, UniProt P54764, D151A). Nature of the data set: ELISA binding to immobilized ephrin-A5 Fc. The procedure, abridged: as §1
Sequence of D123A EphA4 AP mutant (P54764 30-209 D151A): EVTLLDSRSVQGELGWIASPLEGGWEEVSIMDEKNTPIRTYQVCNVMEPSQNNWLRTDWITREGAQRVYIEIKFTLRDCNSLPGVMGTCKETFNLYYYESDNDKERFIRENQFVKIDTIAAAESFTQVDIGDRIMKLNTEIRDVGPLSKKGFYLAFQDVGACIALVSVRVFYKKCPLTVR
A further data set concerns the target I131A EphA4 AP mutant (Homo sapiens, UniProt P54764, I159A). Nature of the data set: ELISA binding to immobilized ephrin-A5 Fc. The procedure, abridged: as §1
The target of the next data set is F126A EphA4 AP mutant (Homo sapiens, UniProt P54764, F154A). The data set is described as follows: ELISA binding to immobilized ephrin-A5 Fc. In outline: as §1
Sequence of F126A EphA4 AP mutant (P54764 30-209 F154A): as the sequence (P54764 30-209 D151A) above, with A122D, F125A counted along it
The target of the next data set is D33A EphA4 AP mutant (Homo sapiens, UniProt P54764, D61A). Nature of the data set: ELISA binding to immobilized ephrin-A5 Fc. The procedure, abridged: as §1
Sequence of D33A EphA4 AP mutant (P54764 30-209 D61A): as the sequence (P54764 30-209 D151A) above, with D32A, A122D counted along it
A further data set addresses M32A EphA4 AP mutant (Homo sapiens, UniProt P54764, M60A). Nature of the data set: ELISA binding to immobilized ephrin-A5 Fc. The procedure, abridged:
as §1

For the next data set, the target named is I39A EphA4 AP mutant (Homo sapiens, UniProt P54764, I67A). The data set is described as follows: ELISA binding to immobilized ephrin-A5 Fc. In outline:
as §1

The target of another data set is T41A EphA4 AP mutant (Homo sapiens, UniProt P54764, T69A). Nature of the data set: ELISA binding to immobilized ephrin-A5 Fc. In outline: as §1
Sequence of T41A EphA4 AP mutant (P54764 30-209 T69A): as the sequence (P54764 30-209 D151A) above, with T40A, A122D counted along it
The target of a further data set is V129A EphA4 AP mutant (Homo sapiens, UniProt P54764, V157A). Nature of the data set: ELISA binding to immobilized ephrin-A5 Fc. In outline:
as §1

Another data set concerns the target T76A EphA4 AP mutant (Homo sapiens, UniProt P54764, T104A). The data set is described as follows: ELISA binding to immobilized ephrin-A5 Fc. In outline: as §1
For the next data set, the target named is A165S EphA4 AP mutant (Homo sapiens, UniProt P54764, A193S). Nature of the data set: ELISA binding to immobilized ephrin-A5 Fc. The procedure, abridged:
as §1

For another data set, the target named is M136A EphA4 AP mutant (Homo sapiens, UniProt P54764, M164A). The data set is described as follows: ELISA binding to immobilized ephrin-A5 Fc. In outline:
as §1

For a further data set, the target named is Q43A EphA4 AP mutant (Homo sapiens, UniProt P54764, Q71A). The data set is described as follows: ELISA binding to immobilized ephrin-A5 Fc. The procedure, abridged: as §1
Sequence of Q43A EphA4 AP mutant (P54764 30-209 Q71A): as the sequence (P54764 30-209 D151A) above, with Q42A, A122D counted along it
The target of the next data set is S30A EphA4 AP mutant (Homo sapiens, UniProt P54764, S58A). Nature of the data set: ELISA binding to immobilized ephrin-A5 Fc. The procedure, abridged: as §1
Sequence of S30A EphA4 AP mutant (P54764 30-209 S58A): as the sequence (P54764 30-209 D151A) above, with S29A, A122D counted along it
The target in another data set is I31A EphA4 AP mutant (Homo sapiens, UniProt P54764, I59A). Nature of the data set: ELISA binding to immobilized ephrin-A5 Fc. The procedure, abridged:
as §1

For the next data set, the target named is R134A EphA4 AP mutant (Homo sapiens, UniProt P54764, R162A). Nature of the data set: ELISA binding to immobilized ephrin-A5 Fc. In outline:
as §1

For the next data set, the target named is EphA4 Fc (UniProt Q03137 20-547). The data set is described as follows: ELISA.
Sequence of EphA4 Fc (Q03137 20-547): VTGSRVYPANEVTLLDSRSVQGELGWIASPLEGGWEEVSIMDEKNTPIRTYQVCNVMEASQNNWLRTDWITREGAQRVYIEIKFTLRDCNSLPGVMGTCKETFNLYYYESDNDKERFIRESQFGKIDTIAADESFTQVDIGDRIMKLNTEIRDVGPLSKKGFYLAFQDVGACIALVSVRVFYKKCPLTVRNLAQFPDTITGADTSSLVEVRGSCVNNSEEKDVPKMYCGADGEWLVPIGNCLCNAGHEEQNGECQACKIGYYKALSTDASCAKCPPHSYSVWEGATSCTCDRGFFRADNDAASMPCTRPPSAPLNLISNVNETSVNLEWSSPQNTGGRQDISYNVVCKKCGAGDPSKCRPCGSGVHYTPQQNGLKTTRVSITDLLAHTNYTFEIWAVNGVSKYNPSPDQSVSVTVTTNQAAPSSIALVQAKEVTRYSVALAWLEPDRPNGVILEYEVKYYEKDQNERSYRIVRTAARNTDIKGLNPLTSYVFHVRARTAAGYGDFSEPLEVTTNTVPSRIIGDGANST
Where [3] appears, read: read-out: inhibition of EphA4 AP binding to ephrin-A5 Fc.

Sequence of EphA4 AP (P54764 30-209 limits assumed): as the sequence (P54764 30-209 D151A) above, with A122D counted along it
Sequence of V129A EphA4 AP mutant (P54764 30-209 V157A): as the sequence (P54764 30-209 D151A) above, with A122D, V128A counted along it
Sequence of G132V EphA4 AP mutant (P54764 30-209 G160V): as the sequence (P54764 30-209 D151A) above, with A122D, G131V counted along it
Sequence of T76A EphA4 AP mutant (P54764 30-209 T104A): as the sequence (P54764 30-209 D151A) above, with T75A, A122D counted along it
Sequence of A165S EphA4 AP mutant (P54764 30-209 A193S): as the sequence (P54764 30-209 D151A) above, with A122D, A164S counted along it
Sequence of M136A EphA4 AP mutant (P54764 30-209 M164A): as the sequence (P54764 30-209 D151A) above, with A122D, M135A counted along it
Sequence of I131A EphA4 AP mutant (P54764 30-209 I159A): as the sequence (P54764 30-209 D151A) above, with A122D, I130A counted along it
Sequence of R134A EphA4 AP mutant (P54764 30-209 R162A): as the sequence (P54764 30-209 D151A) above, with A122D, R133A counted along it
Sequence of M32A EphA4 AP mutant (P54764 30-209 M60A): as the sequence (P54764 30-209 D151A) above, with M31A, A122D counted along it
Sequence of I39A EphA4 AP mutant (P54764 30-209 I67A): as the sequence (P54764 30-209 D151A) above, with I38A, A122D counted along it
Sequence of I31A EphA4 AP mutant (P54764 30-209 I59A): as the sequence (P54764 30-209 D151A) above, with I30A, A122D counted along it

On to KYLPYWPVLASL [KYL-Ala10], for which the “IC50 value relative to unmodified KYL (in words)” value at EphA4 AP is given as “comparable to that of unmodified KYL”.

Take KYLPYWPVLSAL [KYL-Ala11]: at EphA4 AP, the “IC50 value relative to unmodified KYL (in words)” value is reported as “comparable to that of unmodified KYL”.

Take KYLPYWPVLSSL [KYL]: at EphA4 AP (setting [3]), the inhibition (as a rule, the share of the control response that was lost under treatment) at 5 µM is roughly 80%.

VTMEAINLAFPG [VTM]: the inhibition at 25 µM on EphA4 AP (setting [3]) is roughly 80%. Also, in data set [1], the “relative stability in mouse serum (in words)” value was “more stable than KYL and APY”.

Regarding KYLPYWPVLSSL [KYL peptide], the Kd (in general, the free concentration of one partner at which half of the binding sites on the other are occupied at equilibrium, for simple one-to-one binding) in data set [2] stood at 0.85 ± 0.15 µM.

B1: ephrin-A5: natural ephrin ligand of EphA4, used as Fc fusion (R&D Systems) (protein)
chain: QDPGSKAVADRYAVYWNSSNPRFQRGDYHIDVCINDYLDVFCPHYEDSVPEDKTERYVLYMVNFDGYSACDHTSKGFKRWECNRPHSPNGPLKFSEKFQLFTPFSLGFEFRPGREYFYISSAIPDNGRRSCLKLKVFVRPTNSCMKTIGVHDRVFDVNDKVENSLEPADDTVHESAEPSRGEN
modifications: left off: Fc, end not stated, kept
For B1, the “effect of mutation on ephrin-A5 binding (in words)” value (shortened to “effect of mutation”) with G132V EphA4 AP mutant is reported as “do not substantially affect”; with D123A EphA4 AP mutant it was “also affect ephrin-A5 binding”; in the data set with I131A EphA4 AP mutant it was “severely impair”; with F126A EphA4 AP mutant it was “severely impair”; with D33A EphA4 AP mutant, “also affect ephrin-A5 binding”; with M32A EphA4 AP mutant, “also affect ephrin-A5 binding”. Besides, the “effect of mutation” value with I39A EphA4 AP mutant is listed as “do not substantially affect”; in the data set with T41A EphA4 AP mutant, “do not substantially affect; also recorded: does not affect ephrin-A5 binding”; with V129A EphA4 AP mutant, “do not substantially affect”; in the data set with T76A EphA4 AP mutant, “severely impair”; in the data set with A165S EphA4 AP mutant, “also affect ephrin-A5 binding”; with M136A EphA4 AP mutant it was “also affect ephrin-A5 binding”. Further, the “effect of mutation” value in the data set with Q43A EphA4 AP mutant was “also affect ephrin-A5 binding”; with S30A EphA4 AP mutant, “do not substantially affect”; with I31A EphA4 AP mutant, “also affect ephrin-A5 binding”; with R134A EphA4 AP mutant, “severely impair”.

In [2], VTMEAINLAFPG [VTM peptide] yielded a Kd of 4.7 ± 0.1 µM.

Regarding VTMEAINLAFPA [VTM-Ala12], in the data set with EphA4 Fc, the “fold reduction of inhibitory potency against unmodified VTM” value was less than 2 fold.
